Consider 2 compounds from ChEMBL document CHEMBL1158019, “A new pregnane glycoside from Dioscorea collettii var. hypoglauca” (1999).

In one test the test system is Pyricularia. Description: Morphological deformation in Pyricularia oryzae mycelia. Format: functional. In short, it runs like this:
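Mycelia germinated from P. oryzae conidia were scored for morphological deformation. The endpoint was the minimum morphological deformation concentration (MMDC), the lowest concentration that produced deformation. Griseofulvin and fusarelin A served as positive controls.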

The next test concerns MDA-MB-231. Description: Cytotoxicity against human MDA-MB-231 cells after 5 days by MTT assay. It counts as functional, cell-based. In outline:
(§1)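 Cells grown in RPMI 1640 with 10% heat-inactivated FCS, penicillin/streptomycin and 5 µg/mL insulin. 1000 cells seeded per well; test samples added in fresh medium 24 h later, then 5 days at 37 °C. MTT (2 mg/mL solution) added for 4 h; cells dissolved in DMSO for 10 min; absorbance read at 540 nm. Untreated cells set as 100% survival; IC50 from viability-concentration plots; etoposide positive control.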

Another test concerns PC-3. Description: Cytotoxicity against human PC-3 cells after 5 days by MTT assay. Format: functional, cell-based. In outline: (§2)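 Cells grown in RPMI 1640 with 10% heat-inactivated FCS, 100 IU/mL penicillin and 100 µg/mL streptomycin. 1000 cells seeded per well; test samples added in fresh medium 24 h later, then 5 days at 37 °C. MTT (2 mg/mL solution) added for 4 h; cells dissolved in DMSO for 10 min; A540 read. Untreated cells taken as 100% survival; IC50 from viability-concentration plots; etoposide positive control.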

A further test relates to T47D. Description: Cytotoxicity against human T47D cells after 5 days by MTT assay. It counts as functional, cell-based. In outline:
as §1
In general terms: Tetrazolium dyes change colour on reduction, which living cells bring about.

The subject of the next test is HCT-15. Description: Cytotoxicity against human HCT-15 cells after 5 days by MTT assay. It counts as functional, cell-based. In short, it runs like this:
as §2

For the next test, the system named is LNCaP. Description: Cytotoxicity against human LNCaP cells after 5 days by MTT assay. Format: functional, cell-based. In outline: as §2
The test system of the next test is HT-29. Description: Cytotoxicity against human HT-29 cells after 5 days by MTT assay. Format: functional, cell-based. In outline:
as §2

Activity calls are given as the source filed them. No cut-off for these calls is given here.

For `CC(=O)C1=CC[C@H]2[C@@H]3CC=C4C[C@@H](O[C@@H]5O[C@H](CO)[C@@H](O[C@@H]6O[C@@H](C)[C@H](O)[C@@H](O)[C@H]6O)[C@H](O)[C@H]5O[C@@H]5O[C@@H](C)[C@H](O)[C@@H](O)[C@H]5O)CC[C@]4(C)[C@H]3CC[C@]12C`, the Activity in the test on Pyricularia stood at 236 µM. Besides, the outcome in the test with MDA-MB-231, with PC-3, in the test on T47D, with HCT-15, in the test on LNCaP and in the test with HT-29 was inactive.
For `CC(=O)[C@H]1[C@@H](OC(=O)CCC(C)CO[C@@H]2O[C@H](CO)[C@@H](O)[C@H](O)[C@H]2O)C[C@H]2[C@@H]3CC=C4C[C@@H](O[C@@H]5O[C@H](CO)[C@@H](O[C@@H]6O[C@@H](C)[C@H](O)[C@@H](O)[C@H]6O)[C@H](O)[C@H]5O[C@@H]5O[C@@H](C)[C@H](O)[C@@H](O)[C@H]5O)CC[C@]4(C)[C@H]3CC[C@@]21C` (some centres undefined) [HYPOGLAUCIN G], the Activity with Pyricularia amounted to 135 µM. For the same compound, the result in the test on MDA-MB-231, in the test with PC-3, in the test with T47D, in the test on HCT-15, in the test with LNCaP and with HT-29 was inactive.
